ChEMBL document CHEMBL4354813, “Design, Synthesis, and Pharmacological Evaluation of Potent Positive Allosteric Modulators of the Glucagon-like Peptide-1 Receptor (GLP-1R)” (J Med Chem, 2020)
The source made the active and inactive calls. The calls are words filed in the database; no cut-off is given here.

Experiments:
[1] = molecular target: T1, Glucagon-like peptide 1 receptor (Mus musculus) (UniProt O35659); test: Inhibition of 15 mM glucose-mediated increase in intracellular Ca2+ level in mouse MIN6-c4 cells at 30 uM by FLIPR assay relative to control; format: functional, cell-based
T1 sequence (whole entry): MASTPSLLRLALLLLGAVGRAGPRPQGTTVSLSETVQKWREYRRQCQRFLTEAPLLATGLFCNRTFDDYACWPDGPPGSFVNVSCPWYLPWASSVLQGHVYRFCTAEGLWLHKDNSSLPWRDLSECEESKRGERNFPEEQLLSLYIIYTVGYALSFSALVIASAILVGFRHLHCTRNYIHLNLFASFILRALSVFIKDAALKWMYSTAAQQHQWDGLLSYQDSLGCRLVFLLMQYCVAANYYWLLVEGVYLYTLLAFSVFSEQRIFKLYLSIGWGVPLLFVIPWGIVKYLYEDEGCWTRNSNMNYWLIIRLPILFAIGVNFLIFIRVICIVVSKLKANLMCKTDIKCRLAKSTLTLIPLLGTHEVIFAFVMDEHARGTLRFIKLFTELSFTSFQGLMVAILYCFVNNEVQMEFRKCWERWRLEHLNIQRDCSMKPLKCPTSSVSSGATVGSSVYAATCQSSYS

[2] = molecular target: T2, Glucagon-like peptide 1 receptor (Mus musculus, UniProt O35659); test: Positive allosteric modulator activity at mouse GLP-1R expressed in PSC-HEK293 cells in presence of EC20 level of GLP1(9-36)NH2 incubated for 30 mins by HTRF cAMP assay; format: functional, cell-based
T2 sequence (O35659 whole entry): T1 sequence (whole entry)

[3] = molecular target: T1, Glucagon-like peptide 1 receptor (Mus musculus); test: Positive allosteric modulator activity at mouse GLP-1R expressed in PSC-HEK293 cells in presence of EC20 level of GLP1(9-36)NH2 incubated for 30 mins by HTRF cAMP assay relative to control; format: functional, cell-based
[4] = molecular target: T3, Glucagon-like peptide 1 receptor (Homo sapiens, UniProt P43220); test: Positive allosteric modulator activity at human GLP-1R expressed in PSC-HEK293 cells in presence of EC20 level of GLP1(9-36)NH2 incubated for 30 mins by HTRF cAMP assay relative to control; format: functional, cell-based
In short: (§1)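 Thaw-and-use PSC-HEK293 cells stably expressing human GLP-1R, 2000 cells/well in HBSS/20 mM HEPES/0.1% BSA with 2 mM IBMX. Enhancer format: compound dose-response plus fixed EC20 GLP1(9-36)NH2. Shift format: GLP1(9-36)NH2 dose-response plus 10 or 3 μM compound. 30 min at room temperature. HTRF cAMP read after 1 h lysis (665/620 nm). EC50 from a 4-parameter logistic fit.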

[5] = molecular target: T3, Glucagon-like peptide 1 receptor; test: Positive allosteric modulator activity at GLP-1R in human 1.1B4 cells in presence of EC20 level of GLP1(9-36)NH2 incubated for 30 mins by HTRF cAMP assay relative to control; format: functional, cell-based
In short: (§2)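 Human pancreatic β-cell line 1.1B4, 20,000 cells/well cultured overnight, washed twice; compound concentration-response with fixed 10 nM GLP1(9-36)NH2, 30 min. cAMP by HTRF 665/620 ratio, normalised to buffer (1x HBSS, 0.1% BSA, 1 mM IBMX; 0%) and GLP-1(7-36)NH2 (100%); 4-parameter logistic fit.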

[6] = molecular target: T3, Glucagon-like peptide 1 receptor; test: Positive allosteric modulator activity at human GLP-1R expressed in PSC-HEK293 cells in presence of EC20 level of GLP1(9-36)NH2 incubated for 30 mins by HTRF cAMP assay; format: functional, cell-based
In short: as §1, with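 “temperature.” for “temperature. HTRF cAMP read after 1 h lysis (665/620 nm).”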

[7] = molecular target: T3, Glucagon-like peptide 1 receptor; test: Positive allosteric modulator activity at GLP-1R in human 1.1B4 cells in presence of EC20 level of GLP1(9-36)NH2 incubated for 30 mins by HTRF cAMP assay; format: functional, cell-based; in short: as §2
[8] = molecular target: T3, Glucagon-like peptide 1 receptor; test: Positive allosteric modulator activity at human GLP-1R expressed in PSC-HEK293 cells assessed as potentiation of GLP1(9-36)NH2-induced cAMP accumulation by measuring shift in EC50 of endogenous GLP1(9-36)NH2 at 10 uM incubated for 30 mins by HTRF cAMP assay relative to control; format: functional, cell-based
In short: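 Thawed frozen PSC-HEK293 cells stably expressing human GLP-1R, 2000 cells/well in HBSS/20 mM HEPES/0.1% BSA with 2 mM IBMX. Shift format: GLP1(9-36)NH2 dose-response with compound fixed at 10 or 3 µM; 30 min room temperature; cAMP by HTRF (665/620 nm ratio) after 1 h with lysis reagents; 4-parameter logistic fit; EC50 shift factor derived.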

[9] = Agonist activity at KATP channel (unknown origin); set-up: species or system Homo sapiens
[10] = molecular target: Sodium channel protein type 2 subunit alpha (Homo sapiens) (UniProt Q99250); test: Effect on Nav1.2 (unknown origin)
[11] = molecular target: T1, Glucagon-like peptide 1 receptor (Mus musculus); test: Positive allosteric modulator activity at GLP-1R in mouse MIN6-c4 cells assessed as effect on glucose-mediated increase in intracellular Ca2+ level by FLIPR assay relative to control; format: functional, cell-based
[12] = Stability in GSH assay; format: physicochemical
[13] = molecular target: Sodium channel protein type 5 subunit alpha (Homo sapiens, UniProt Q14524); test: Effect on Nav1.5 (unknown origin)
[14] = molecular target: T3, Glucagon-like peptide 1 receptor; test: Displacement of radioactive labeled GLP-1(7-36)NH2 from human GLP-1R by radioactive ligand binding assay
Mus musculus [15] = test: Suppression of blood glucose concentration in ob/ob C57Bl/6J mouse model of T2DM at 4.5 mg/kg, ip and treated with 60 mg/kg, po OATP/MRP2 inhibitor rifampicin 2.5 hrs prior to oral glucose-tolerance test; format: functional, organism-based
In short: (§3)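 Male ob/ob mice aged 10–11 weeks, n=7, randomised on blood glucose and fasted overnight. Rifampicin 60 mg/kg p.o. 2.5 h before the oGTT, compound 30 mg/kg p.o. 1 h before, GLP1(9-36)NH2 i.p. 15 min before, each given as indicated. Glucose 2 g/kg orally. Tail-vein glucose by glucometer at 0, 15, 30, 60 and 90 min.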

Mus musculus [16] = test: Suppression of blood glucose concentration in ob/ob C57Bl/6J mouse model of T2DM at 4.5 mg/kg, ip in absence of 60 mg/kg, po OATP/MRP2 inhibitor rifampicin by oral glucose-tolerance test; format: functional, organism-based; in short: as §3
[17] = Cmax in mouse at 10 mg/kg, po; conditions: in vivo
[18] = Tmax in mouse at 10 mg/kg, po; conditions: in vivo

T3 sequence (P43220 whole entry): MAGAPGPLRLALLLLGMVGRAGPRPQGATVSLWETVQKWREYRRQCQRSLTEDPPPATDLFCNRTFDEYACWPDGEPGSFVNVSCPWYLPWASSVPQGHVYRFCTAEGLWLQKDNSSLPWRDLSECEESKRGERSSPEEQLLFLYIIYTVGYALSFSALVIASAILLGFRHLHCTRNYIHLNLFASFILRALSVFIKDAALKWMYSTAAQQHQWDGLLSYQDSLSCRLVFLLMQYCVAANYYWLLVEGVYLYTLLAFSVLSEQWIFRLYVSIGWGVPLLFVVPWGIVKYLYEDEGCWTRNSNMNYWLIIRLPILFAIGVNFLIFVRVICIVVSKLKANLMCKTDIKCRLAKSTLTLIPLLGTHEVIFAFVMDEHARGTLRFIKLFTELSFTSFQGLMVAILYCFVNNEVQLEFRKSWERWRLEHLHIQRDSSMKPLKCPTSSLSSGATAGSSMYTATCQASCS
Sequence of Sodium channel protein type 2 subunit alpha (Homo sapiens) (Q99250 whole entry, looked up): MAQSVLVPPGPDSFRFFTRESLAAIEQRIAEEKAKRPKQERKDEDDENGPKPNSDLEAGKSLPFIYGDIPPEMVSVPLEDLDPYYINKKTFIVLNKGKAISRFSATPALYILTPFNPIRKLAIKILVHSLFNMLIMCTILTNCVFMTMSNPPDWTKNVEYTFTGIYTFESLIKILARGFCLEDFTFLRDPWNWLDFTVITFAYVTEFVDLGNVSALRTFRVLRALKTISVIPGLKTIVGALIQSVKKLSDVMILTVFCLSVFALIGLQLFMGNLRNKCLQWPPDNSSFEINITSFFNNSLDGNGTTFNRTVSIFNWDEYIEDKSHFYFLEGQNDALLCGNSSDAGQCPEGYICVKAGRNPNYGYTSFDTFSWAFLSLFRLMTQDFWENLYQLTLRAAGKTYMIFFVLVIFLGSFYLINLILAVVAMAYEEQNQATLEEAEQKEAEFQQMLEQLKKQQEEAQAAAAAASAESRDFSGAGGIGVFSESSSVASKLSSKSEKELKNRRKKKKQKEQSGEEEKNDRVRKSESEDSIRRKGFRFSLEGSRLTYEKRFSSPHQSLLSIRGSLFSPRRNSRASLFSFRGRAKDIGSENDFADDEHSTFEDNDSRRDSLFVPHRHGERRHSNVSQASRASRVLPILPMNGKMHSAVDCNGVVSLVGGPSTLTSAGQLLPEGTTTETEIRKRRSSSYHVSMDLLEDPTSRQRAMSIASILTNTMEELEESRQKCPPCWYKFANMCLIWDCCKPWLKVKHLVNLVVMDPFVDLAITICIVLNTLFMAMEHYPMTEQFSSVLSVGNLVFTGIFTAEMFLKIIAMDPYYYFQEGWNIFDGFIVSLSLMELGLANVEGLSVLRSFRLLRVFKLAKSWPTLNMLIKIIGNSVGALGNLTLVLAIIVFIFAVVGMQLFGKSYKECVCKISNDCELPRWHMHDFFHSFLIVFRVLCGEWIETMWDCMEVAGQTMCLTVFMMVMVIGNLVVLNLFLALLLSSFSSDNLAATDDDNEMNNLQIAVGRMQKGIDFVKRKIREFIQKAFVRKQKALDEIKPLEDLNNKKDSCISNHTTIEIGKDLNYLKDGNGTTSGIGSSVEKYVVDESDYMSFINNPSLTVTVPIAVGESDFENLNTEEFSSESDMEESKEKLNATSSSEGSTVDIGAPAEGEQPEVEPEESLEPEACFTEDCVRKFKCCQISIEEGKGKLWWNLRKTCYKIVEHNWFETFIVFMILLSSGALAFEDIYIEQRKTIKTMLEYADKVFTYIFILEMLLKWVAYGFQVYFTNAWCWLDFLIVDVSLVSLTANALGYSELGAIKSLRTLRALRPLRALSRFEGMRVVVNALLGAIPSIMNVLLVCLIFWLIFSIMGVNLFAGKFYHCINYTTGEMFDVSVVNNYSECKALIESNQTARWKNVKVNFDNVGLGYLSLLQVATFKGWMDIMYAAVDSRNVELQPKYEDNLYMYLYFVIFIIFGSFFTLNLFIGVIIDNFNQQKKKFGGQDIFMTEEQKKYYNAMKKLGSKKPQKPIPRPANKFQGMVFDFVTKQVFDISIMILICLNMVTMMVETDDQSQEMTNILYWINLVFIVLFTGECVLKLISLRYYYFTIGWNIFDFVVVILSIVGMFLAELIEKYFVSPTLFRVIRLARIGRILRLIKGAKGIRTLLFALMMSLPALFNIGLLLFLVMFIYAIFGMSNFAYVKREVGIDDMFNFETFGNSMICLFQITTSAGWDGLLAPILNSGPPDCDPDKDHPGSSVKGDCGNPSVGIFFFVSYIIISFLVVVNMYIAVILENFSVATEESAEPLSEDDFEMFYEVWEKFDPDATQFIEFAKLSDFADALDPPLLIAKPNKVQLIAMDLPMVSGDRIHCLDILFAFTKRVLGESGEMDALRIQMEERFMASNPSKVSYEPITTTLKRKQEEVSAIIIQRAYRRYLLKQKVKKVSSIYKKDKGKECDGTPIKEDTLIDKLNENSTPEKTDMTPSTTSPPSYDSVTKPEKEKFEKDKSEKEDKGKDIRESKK
Sequence of Sodium channel protein type 5 subunit alpha (Q14524 whole entry): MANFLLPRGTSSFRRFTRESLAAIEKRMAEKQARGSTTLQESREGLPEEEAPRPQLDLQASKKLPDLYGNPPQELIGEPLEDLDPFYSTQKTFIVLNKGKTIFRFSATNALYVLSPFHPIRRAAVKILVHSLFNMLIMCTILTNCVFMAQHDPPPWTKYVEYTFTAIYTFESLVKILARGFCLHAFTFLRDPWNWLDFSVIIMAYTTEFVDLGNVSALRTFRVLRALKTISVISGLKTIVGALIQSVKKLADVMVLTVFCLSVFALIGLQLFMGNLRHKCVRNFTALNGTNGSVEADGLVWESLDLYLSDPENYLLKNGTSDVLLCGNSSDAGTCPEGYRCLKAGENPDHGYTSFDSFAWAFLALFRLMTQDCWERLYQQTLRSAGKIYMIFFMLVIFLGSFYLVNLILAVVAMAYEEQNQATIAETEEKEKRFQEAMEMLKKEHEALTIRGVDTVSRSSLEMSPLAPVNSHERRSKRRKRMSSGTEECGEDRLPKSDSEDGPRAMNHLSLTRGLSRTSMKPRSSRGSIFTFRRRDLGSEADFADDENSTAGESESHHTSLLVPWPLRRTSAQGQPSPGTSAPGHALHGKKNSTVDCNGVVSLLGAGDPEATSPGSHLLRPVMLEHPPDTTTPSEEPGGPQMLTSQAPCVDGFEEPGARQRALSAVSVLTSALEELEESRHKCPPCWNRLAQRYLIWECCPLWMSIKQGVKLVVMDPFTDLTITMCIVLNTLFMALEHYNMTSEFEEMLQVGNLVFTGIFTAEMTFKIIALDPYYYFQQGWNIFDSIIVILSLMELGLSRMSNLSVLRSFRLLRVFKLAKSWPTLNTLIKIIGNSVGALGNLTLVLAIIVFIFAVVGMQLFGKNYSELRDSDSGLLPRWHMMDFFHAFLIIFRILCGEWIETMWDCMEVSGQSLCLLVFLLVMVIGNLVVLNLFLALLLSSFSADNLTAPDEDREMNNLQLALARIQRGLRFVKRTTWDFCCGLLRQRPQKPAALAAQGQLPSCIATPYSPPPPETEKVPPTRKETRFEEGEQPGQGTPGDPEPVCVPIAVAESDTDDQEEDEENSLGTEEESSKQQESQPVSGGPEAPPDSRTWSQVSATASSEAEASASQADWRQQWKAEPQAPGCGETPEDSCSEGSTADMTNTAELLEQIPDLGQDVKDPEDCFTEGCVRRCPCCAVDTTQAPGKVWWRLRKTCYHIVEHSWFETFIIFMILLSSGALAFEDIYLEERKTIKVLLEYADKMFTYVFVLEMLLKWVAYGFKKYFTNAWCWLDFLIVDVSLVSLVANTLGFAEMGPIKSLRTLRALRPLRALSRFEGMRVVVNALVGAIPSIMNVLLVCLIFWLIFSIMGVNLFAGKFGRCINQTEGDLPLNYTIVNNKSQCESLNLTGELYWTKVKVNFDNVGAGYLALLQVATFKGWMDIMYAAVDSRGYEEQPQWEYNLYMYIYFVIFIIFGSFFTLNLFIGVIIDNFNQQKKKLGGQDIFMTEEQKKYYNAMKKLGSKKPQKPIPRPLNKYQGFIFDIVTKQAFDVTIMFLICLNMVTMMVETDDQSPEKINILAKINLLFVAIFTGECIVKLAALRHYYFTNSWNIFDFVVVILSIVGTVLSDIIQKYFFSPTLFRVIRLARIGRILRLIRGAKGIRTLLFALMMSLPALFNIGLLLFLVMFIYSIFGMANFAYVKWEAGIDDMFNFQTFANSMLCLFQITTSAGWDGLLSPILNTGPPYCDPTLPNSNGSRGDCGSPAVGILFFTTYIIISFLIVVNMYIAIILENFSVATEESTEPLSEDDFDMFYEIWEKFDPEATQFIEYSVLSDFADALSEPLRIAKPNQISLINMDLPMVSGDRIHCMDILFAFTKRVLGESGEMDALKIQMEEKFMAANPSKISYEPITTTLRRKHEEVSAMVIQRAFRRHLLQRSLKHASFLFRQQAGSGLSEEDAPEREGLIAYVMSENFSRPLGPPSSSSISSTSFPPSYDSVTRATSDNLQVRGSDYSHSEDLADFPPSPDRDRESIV

CC1=Nc2ccc(Cl)cc2S(=O)(=O)N1
inhibition [1]: Active

Cc1cc(-n2nc3c(c2-n2ccn(-c4ccc5c(cnn5C)c4F)c2=O)[C@H](C)N(C(=O)c2cc4cc([C@H]5CCOC(C)(C)C5)ccc4n2[C@@]2(c4noc(=O)[nH]4)C[C@@H]2C)CC3)cc(C)c1F [ORFORGLIPRON]
EC50 [2]: 300 nM | Emax [3]: 100% | Emax [4]: 91%

CC(C)(C)OC(=O)n1c2c(c3ccccc31)C[C@H]1C(=O)NC[C@@H]2N1C(=O)CC1CCC(F)(F)CC1
Emax [5]: inactive | EC50 [6]: 5 nM | EC50 [7]: Not Active | Ratio EC50 [8]: 3800 | EC50 [9]: 2670 nM | Activity [10]: Active | fold change (FC) [11]: inactive | Stability [12]: Stable | Activity [13]: Active | inhibition [14]: inactive | Emax [4]: 99%

CC[C@H](C)[C@H](NC(=O)[C@H](Cc1ccccc1)NC(=O)[C@H](CCC(=O)O)NC(=O)[C@H](CCCCN)NC(=O)[C@H](C)NC(=O)[C@H](C)NC(=O)[C@H](CCC(N)=O)NC(=O)CNC(=O)[C@H](CCC(=O)O)NC(=O)[C@H](CC(C)C)NC(=O)[C@H](Cc1ccc(O)cc1)NC(=O)[C@H](CO)NC(=O)[C@H](CO)NC(=O)[C@@H](NC(=O)[C@H](CC(=O)O)NC(=O)[C@H](CO)NC(=O)[C@@H](NC(=O)[C@H](Cc1ccccc1)NC(=O)[C@@H](NC(=O)CNC(=O)[C@@H](N)CCC(=O)O)[C@@H](C)O)[C@@H](C)O)C(C)C)C(=O)N[C@@H](C)C(=O)N[C@@H](Cc1c[nH]c2ccccc12)C(=O)N[C@@H](CC(C)C)C(=O)N[C@H](C(=O)N[C@@H](CCCCN)C(=O)NCC(=O)N[C@@H](CCCNC(=N)N)C(N)=O)C(C)C
Activity (Mus musculus [15]): inactive | Activity (Mus musculus [16]): inactive

CO[C@H]1/C=C/O[C@@]2(C)Oc3c(C)c(O)c4c(O)c(c(/C=N/N5CCN(C)CC5)c(O)c4c3C2=O)NC(=O)/C(C)=C\C=C\[C@H](C)[C@H](O)[C@@H](C)[C@@H](O)[C@@H](C)[C@H](OC(C)=O)[C@@H]1C [RIFAMPIN]
Cmax [17]: 13 µM | Tmax [18]: 1.5 h
